Reference: ChEMBL document CHEMBL1153081, “Antimalarial acridines: synthesis, in vitro activity against P. falciparum and interaction with hematin” (Bioorg Med Chem, 2009)

Columns and labels:
[1] = Selectivity index, ratio of IC50 for human KB cells to IC50 for chloroquine-resistant Plasmodium falciparum Bre1; format: toxicity, cell-based; settings: read-out: Ratio IC50
Method in brief: (§1)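 SI is the ratio of the KB-cell IC50 to the parasite [3H]hypoxanthine IC50 for the given strain. KB cells were grown in D-MEM with 10% FCS and antibiotics under 5% CO2 and plated at 650 cells/well. After 24 h they were treated with compounds in DMSO (0.5 nM to 10 µM; 1% DMSO final) for 72 h. MTS was then added for 3 h at 37 °C and A490 was read against controls. IC50 runs were done in separate duplicate.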

[2] = Binding affinity to synthetic hematin by spectrophotometry
Method in brief: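 Monomeric hematin solution: hematin in 0.1 M NaOH with DMSO and 0.02 M sodium phosphate buffer (pH 6.0), made up with water. Drug and hematin were mixed at 10 molar ratios. Complex stoichiometry and dissociation constant Kd were determined by spectrophotometric methods.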

Plasmodium falciparum [3] = experiment: Antiplasmodial activity against chloroquine-resistant Plasmodium falciparum W2 assessed as inhibition of [3H]hypoxanthine incorporation; format: functional, organism-based
[4] = Dissociation constant, pKa by spectrophotometry; format: physicochemical
[5] = Inhibition of beta-hematin formation after 18 hrs; format: functional
Method in brief: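 Modified BHIA: 8 mM hemin in DMSO (0.4 µmol per tube) was mixed with compounds in DMSO or DMSO/MeOH (1:1) at 0–10 molar equivalents to hemin, in triplicate. Acetate buffer held pH 5, and water-only controls were run. Hematin was quantified after serial dilution in 0.1 M NaOH, by absorbance at 405 nm. IC50 was taken as the concentration inhibiting crystallization by 50%.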

Plasmodium falciparum [6] = experiment: Antiplasmodial activity against chloroquine-resistant Plasmodium falciparum Bre1 assessed as inhibition of [3H]hypoxanthine incorporation; format: functional, organism-based
[7] = Selectivity index, ratio of IC50 for human KB cells to IC50 for chloroquine-resistant Plasmodium falciparum W2; format: toxicity, cell-based; settings: read-out: Ratio IC50; method in brief: as §1
[8] = Selectivity index, ratio of IC50 for human KB cells to IC50 for chloroquine-resistant Plasmodium falciparum FCR3/Gambia; format: toxicity, cell-based; settings: read-out: Ratio IC50; method in brief: as §1
Plasmodium falciparum [9] = experiment: Antiplasmodial activity against chloroquine-sensitive Plasmodium falciparum 3D7 assessed as inhibition of [3H]hypoxanthine incorporation; format: functional, organism-based
KB = experiment: Cytotoxicity against human KB cells after 72 hrs by MTS assay; format: cell-based
Method in brief: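 KB cells were grown in D-MEM with 10% fetal calf serum, penicillin, streptomycin and fungizone, under 5% CO2. They were seeded at 650 cells/well and dosed 24 h later with compounds in DMSO, from 0.5 nM upward; controls got DMSO (1% final). MTS was added for 3 h at 37 °C and absorbance read at 490 nm as % of control. IC50 came from separate duplicate experiments.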

Plasmodium falciparum [10] = experiment: Antiplasmodial activity against chloroquine-resistant Plasmodium falciparum FCR3/Gambia assessed as inhibition of [3H]hypoxanthine incorporation; format: functional, organism-based; settings: FCR-3/Gambia
[11] = Selectivity index, ratio of IC50 for human KB cells to IC50 for chloroquine-sensitive Plasmodium falciparum 3D7; format: toxicity, cell-based; settings: read-out: Ratio IC50; method in brief: as §1

Question: What does the source list for COc1ccc2nc3cc(Cl)ccc3c(NCCCCCCNc3c4ccc(Cl)cc4nc4ccc(OC)cc34)c2c1?
Answer: selectivity ratio [1]: 0.045; Kd [2]: 20 µM; IC50 (Plasmodium falciparum [3]): 4.55 µM; pKa [4]: 8.23; IC50 [5]: 1300 µM; IC50 (Plasmodium falciparum [6]): 1.11 µM; selectivity ratio [7]: 0.01; selectivity ratio [8]: 0.05; IC50 (Plasmodium falciparum [9]): 3.39 µM; IC50 (KB): 0.05 µM; IC50 (Plasmodium falciparum [10]): 1.01 µM

Question: Which selectivity ratio [1] does the source give for COc1ccc2nc3cc(Cl)ccc3c(NCCCCN)c2c1 here?
Answer: 2

Question: What about the Kd [2] of the same molecule?
Answer: 8.1 µM

Question: What about the selectivity ratio [11] of the same molecule?
Answer: 8.9

Question: And the IC50 (Plasmodium falciparum [3])?
Answer: 0.25 µM

Question: And the pKa [4]?
Answer: 9.1

Question: And the IC50 [5]?
Answer: 1000 µM

Question: What about the IC50 (Plasmodium falciparum [6]) of the same molecule?
Answer: 0.3 µM

Question: What about the selectivity ratio [7] of the same molecule?
Answer: 2.4

Question: And the selectivity ratio [8]?
Answer: 2.4

Question: What about the IC50 (Plasmodium falciparum [9]) of the same molecule?
Answer: 0.067 µM

Question: What about the IC50 (KB) of the same molecule?
Answer: 0.6 µM

Question: What about the IC50 (Plasmodium falciparum [10]) of the same molecule?
Answer: 0.25 µM

Question: With NCCCCCCNc1c2ccccc2nc2ccccc12 as the molecule, how does the selectivity ratio [1] read?
Answer: 1.8

Question: What about the Kd [2] of the same molecule?
Answer: 4.6 µM

Question: What about the selectivity ratio [11] of the same molecule?
Answer: 0.7

Question: And the IC50 (Plasmodium falciparum [3])?
Answer: 0.6 µM

Question: And the pKa [4]?
Answer: 9.86

Question: And the IC50 [5]?
Answer: 300 µM

Question: And the IC50 (Plasmodium falciparum [6])?
Answer: 0.43 µM

Question: What about the selectivity ratio [7] of the same molecule?
Answer: 1.3

Question: And the selectivity ratio [8]?
Answer: 2.2

Question: What about the IC50 (Plasmodium falciparum [9]) of the same molecule?
Answer: 1.13 µM

Question: And the IC50 (KB)?
Answer: 0.79 µM

Question: And the IC50 (Plasmodium falciparum [10])?
Answer: 0.36 µM

Question: What does the source list for COc1ccc2nc3cc(Cl)ccc3c(NCCN)c2c1?
Answer: selectivity ratio [1]: 7; Kd [2]: 4.2 µM; selectivity ratio [11]: 50; IC50 (Plasmodium falciparum [3]): 0.25 µM; pKa [4]: 7.94; IC50 [5]: 4600 µM; IC50 (Plasmodium falciparum [6]): 0.28 µM; selectivity ratio [7]: 8; selectivity ratio [8]: 6; IC50 (Plasmodium falciparum [9]): 0.042 µM; IC50 (KB): 2.07 µM; IC50 (Plasmodium falciparum [10]): 0.33 µM

Question: Which results are given for NCCCCCCCC(=O)Nc1c2ccccc2nc2ccccc12?
Answer: selectivity ratio [1]: 2; selectivity ratio [11]: 1.3; IC50 (Plasmodium falciparum [3]): 50 µM; pKa [4]: 4.59; IC50 [5]: 1100 µM; IC50 (Plasmodium falciparum [6]): 26.7 µM; selectivity ratio [7]: 1.1; selectivity ratio [8]: 1.8; IC50 (Plasmodium falciparum [9]): 41.9 µM; IC50 (KB): 52.9 µM; IC50 (Plasmodium falciparum [10]): 28.6 µM

Question: Which results are given for COc1ccc2nc3cc(Cl)ccc3c(NCCCCCCN)c2c1?
Answer: selectivity ratio [1]: 4.1; Kd [2]: 4.4 µM; selectivity ratio [11]: 5.4; pKa [4]: 9.2; IC50 [5]: 400 µM; selectivity ratio [7]: 3.9; selectivity ratio [8]: 3.5; IC50 (KB): 0.7 µM

Question: Which Kd [2] does the source give for CCN(CC)CCCC(C)Nc1ccnc2cc(Cl)ccc12 (stereo not drawn) [CHLOROQUINE] here?
Answer: 5.4 µM

Question: What about the IC50 [5] of the same molecule?
Answer: 900 µM

Question: And the IC50 (KB)?
Answer: 22.5 µM

Question: For CCCCCCCNc1c2ccc(Cl)cc2nc2ccc(OC)cc12, which selectivity ratio [1] is on record?
Answer: 0.05

Question: And the Kd [2]?
Answer: 5.4 µM

Question: What about the selectivity ratio [11] of the same molecule?
Answer: 0.04

Question: And the IC50 (Plasmodium falciparum [3])?
Answer: 27.2 µM

Question: And the pKa [4]?
Answer: 7.5

Question: And the IC50 [5]?
Answer: 1500 µM

Question: And the IC50 (Plasmodium falciparum [6])?
Answer: 16.3 µM

Question: And the selectivity ratio [7]?
Answer: 0.02

Question: And the selectivity ratio [8]?
Answer: 0.06

Question: And the IC50 (Plasmodium falciparum [9])?
Answer: 18.1 µM

Question: And the IC50 (KB)?
Answer: 0.85 µM

Question: What about the IC50 (Plasmodium falciparum [10]) of the same molecule?
Answer: 14.6 µM

Question: For NCCC(=O)NCCC(=O)Nc1c2ccccc2nc2ccccc12, which selectivity ratio [1] is on record?
Answer: 2.8

Question: And the Kd [2]?
Answer: 4 µM

Question: What about the selectivity ratio [11] of the same molecule?
Answer: 1.5

Question: And the IC50 (Plasmodium falciparum [3])?
Answer: 20.9 µM

Question: And the pKa [4]?
Answer: 4.53

Question: And the IC50 [5]?
Answer: 1800 µM

Question: What about the IC50 (Plasmodium falciparum [6]) of the same molecule?
Answer: 21.6 µM

Question: What about the selectivity ratio [7] of the same molecule?
Answer: 2.9

Question: And the selectivity ratio [8]?
Answer: 3.4

Question: What about the IC50 (Plasmodium falciparum [9]) of the same molecule?
Answer: 40.9 µM

Question: What about the IC50 (KB) of the same molecule?
Answer: 60.1 µM

Question: And the IC50 (Plasmodium falciparum [10])?
Answer: 17.8 µM
